Bioassay records (PubChem BioAssay)
CXCR6 block = blocks human CXCR6 beta-arrestin recruitment | O00574 | CHO-K1 PathHunter CXCR6 beta-arrestin, luminescence | inhibition, % at 20 µM | hit rate 0.36% among 360,000; in the data active = inhibition above about 34%, passing the limit was not always enough;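 also: antagonist mode with CXCL16 agonist at 10 nM final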
EBI2 block = EBI2 (human) antagonism; EBI2 beta-arrestin recruitment, luminescence, 7a,25-OHC stimulated; inhibition, % at 5 µM; hit rate 0.81% among 360,000; AID 651636; in the data active = inhibition above about 38%;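 also: enzyme fragment complementation signal reports receptor beta-arrestin coupling in cells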
CCR6 antag = blocks CCL20-driven beta-arrestin recruitment at human CCR6 | P51684 | CHO-K1 CCR6 PathHunter beta-arrestin, luminescence, CCL20-stimulated | inhibition, % at 20 µM | hit rate 0.49% among 340,000;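 active = compounds whose inhibition of the agonist-driven luminescence signal at 20 µM reaches about 50%, limit read from the data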;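 also: cells stimulated with CCL20 at 14 nM final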
APJ antagonist = blocks the human apelin receptor APJ; AID 2521; inhibition, % at 20 µM; CHO-K1 APJ beta-arrestin complementation, luminescence; hit rate 0.32% among 330,000; P35414;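 active = inhibition above about 40% at 20 µM, limit read from the data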;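 also: cells challenged with 10 nM apelin-13 agonist together with compound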
Target sequence (P35414 whole entry, looked up): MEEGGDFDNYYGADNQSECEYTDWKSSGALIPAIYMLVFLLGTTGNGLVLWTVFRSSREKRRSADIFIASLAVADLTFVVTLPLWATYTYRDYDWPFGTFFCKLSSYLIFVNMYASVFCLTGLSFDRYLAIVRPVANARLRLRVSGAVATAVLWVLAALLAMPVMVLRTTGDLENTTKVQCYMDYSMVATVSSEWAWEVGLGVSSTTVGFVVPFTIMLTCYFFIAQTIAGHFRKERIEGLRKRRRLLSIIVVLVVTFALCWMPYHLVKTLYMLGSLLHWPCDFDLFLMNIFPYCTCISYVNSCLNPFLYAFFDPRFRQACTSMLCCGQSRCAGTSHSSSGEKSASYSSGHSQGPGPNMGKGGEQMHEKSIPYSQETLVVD
APJ agonist = agonists of human APJ apelin receptor; CHO-K1 APJ PathHunter beta-arrestin, luminescence; 0% DMSO wells, 100% apelin; P35414; hit rate 0.11% among 330,000; activation, % at 20 µM;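 active = activation more than six SD over the plate average, tested at 20 µM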
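Assay system – PathHunter CHO-K1 APJ (AGTRL-1) beta-arrestin reporter cells · Compound – one dose, 20 µM compound, 1% DMSO · Timing – compound 90 min 25 °C, reagent 1 h · Measured by – luminescence from split beta-galactosidase complementation, Galacton Star/Emerald II substrate · Measure – beta-arrestin recruitment to APJ as agonist activity, luminescent signal · Benchmarks – DMSO vs Apelin-13 10 nM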
A number is an active result; 0 = inactive; - = no result shown. Only some compounds are listed: those with a hit (about 1.5% of all), similar ones and a draw of the others.

SMILES	CXCR6 block	EBI2 block	CCR6 antag	APJ antagonist	APJ agonist
COc1ccc(C(=O)c2sc3nc(C)cc(-c4cccs4)c3c2N)cc1OC	0	55	0	-	-
CSc1ccc(-c2ccc3c(c2)c(Sc2ccccc2)c(-c2ccccc2)n3C)cc1	0	0	-	-	-
OC(CN1CCN(c2ncc(C(F)(F)F)cc2Cl)CC1)c1ccccc1 (stereo unspecified)	0	0	0	0	0
COc1cc(NC(=O)COC(=O)CC(NC(C)=O)c2ccccc2)cc(OC)c1 (stereo unspecified)	0	0	0	0	0
CC(C)CNS(=O)(=O)c1ccc(S(=O)(=O)N2CCN(C3CCCC3)CC2)cc1	0	0	0	0	0
CC(=O)Oc1oc(-c2ccccc2)nc1/C=N/c1ccccn1	0	0	51	0	0
O=C(CSc1ncccn1)N1CCN(S(=O)(=O)c2ccccc2)CC1	0	0	0	0	0
COc1ccc(Cn2c(/C=C/c3ccccc3)nc3ccccc32)cc1	0	42.2	0	0	0
Nc1c(-c2ccc(F)c(F)c2)nc2ncccn12	-	0	-	-	-
CC1(C)C(c2ccccc2)=NC(c2ccccc2)N1O (stereo unspecified)	0	0	0	0	0
OC(CNC1CCCCC1)CON=C1CCSc2c(Cl)cccc21 (stereo unspecified)	0	0	-	-	-
CCOc1cc(/C=C2\C(=O)ON=C2C)ccc1OCc1ccccc1	0	0	0	0	9.7
O=C(Nc1ccc(Oc2c(F)c(F)c(F)c(F)c2F)cc1)OC1CCN2Cc3ccccc3N=C12 (stereo unspecified)	0	44	0	0	0
Cc1ccc(/C=N/NC(=O)CSc2nnc(-c3ccc(Cl)cc3)n2-c2ccccc2)o1	0	0	0	0	0
Cc1cccc(/C=C/C(=O)c2ccc(N3CCOCC3)cc2)c1	-	-	-	0	0
COc1cc(/C=C2/C(=O)ON=C2c2ccccc2)ccc1O	0	0	55	0	0
CC1(C(=O)Nc2ccc(Cl)c(C(F)(F)F)c2)Cc2c(-c3ccc4c(c3)OCO4)ccnc2O1 (stereo unspecified)	0	0	-	-	-
N#CC1=C(N)C(C#N)(C#N)C(c2ccncc2)C2CN(C(=O)OCc3ccccc3)CC=C12 (stereo unspecified)	0	0	56	0	0
Nc1sc(-c2ccccc2)cc1C(=O)N1CCN(c2ccccc2)CC1	-	0	-	-	-
COc1ccc(OC)c(CN2C(=O)c3ccccc3C2c2nnnn2Cc2ccccc2)c1 (stereo unspecified)	0	0	-	-	-
CCOc1cc(C(=O)CSc2nnc(CNc3ccc(Cl)cc3)o2)ccc1NC(=O)CC	0	56	0	0	0
CC(=O)c1ccc(-c2c(CCO)sc3ccccc23)cc1	0	0	-	-	-
Cc1cc(C)c(S(=O)(=O)Nc2ccc3c4c(cccc24)CC3)c(C)c1	0	46	0	0	0
COC(=O)c1ccc2c(=O)n(CCCCCC(=O)N3CCN(c4ccccc4)CC3)c(=O)[nH]c2c1	0	0	0	0	38
CCOC(=O)CSC1=NC(=O)/C(=C/c2ccc(Br)cc2)S1	0	0	59	0	0
SMILES	CXCR6 block	EBI2 block	CCR6 antag	APJ antagonist	APJ agonist
COc1ccc(CNC(=O)/C=C/c2ccc(OCCCF)cc2)cc1OC	0	0	0	0	0
Cc1ccc(NC(=O)c2ccccc2)cc1	0	0	0	0	0
CCNC(=O)c1ccc(C2SCC(=O)N2CCc2ccccc2)cc1 (stereo unspecified)	0	0	0	0	0
N/C(Cc1ccc(Cl)cc1)=N\OC(=O)c1cccc2ccccc12	0	52	0	0	0
CCCCn1c(N)c(N(CC(C)C)C(=O)CSc2n[nH]c(-c3ccc(C)cc3)n2)c(=O)[nH]c1=O	0	0	0	0	0
COc1ccc(OC)c(-n2c(-c3ccc(O)cc3O)n[nH]c2=S)c1	0	0	0	0	0
Cc1ccc(NC(=S)NCc2ccccn2)cc1	0	0	0	0	0
O=C(c1ccc(Cl)cc1)N1CCN(c2ccnc3cc(Cl)ccc23)CC1	0	51	0	-	-
O=C(Nc1ccc(Cl)cc1Cl)c1cccc(N2C(=O)C=CC2=O)c1	105	0	0	0	0
